Data set [1] concerns L6. The data set is described as follows: Cytotoxicity against rat L6 cells after 70 hrs by alamar blue assay. The format is cell-based. As to conditions: L6, 70 h. The procedure, abridged: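 Cells were exposed to serial dilutions for 70 h at 37 °C, 5% CO₂, then given resazurin for 2–3 h. IC50 came from sigmoidal curves; two independent runs in duplicate. Top concentration was 90 μg/mL, converted to μM by molecular weight.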
In general terms: Resazurin is reduced to fluorescent resorufin, in cell work by metabolically active cells.

The test system of data set [2] is Trypanosoma brucei rhodesiense. The data set can be described thus: Antitrypanosomal activity against Trypanosoma brucei rhodesiense STIB900 after 70 hrs by alamar blue assay. The format is functional, organism-based. As to conditions: STIB900, 70 h.
Data set [3] in a line: Selectivity index, ratio of IC50 for rat L6 cells to IC50 for Trypanosoma brucei rhodesiense STIB900. The format is toxicity, cell-based. As to conditions: read-out: Ratio IC50. The procedure, abridged:
(§1)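 Each index is L6 IC50 divided by parasite IC50. L6 values are from the 70 h resazurin assay. T. b. rhodesiense STIB900 values are from the 70 h resazurin assay. P. falciparum K1 values are from erythrocytic-stage [³H]-hypoxanthine incorporation: 48 h drug exposure, then 24 h with label. L. donovani values are from the 72 h axenic amastigote CellTiter assay.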

In data set [4] the test system is Plasmodium falciparum. The data set can be described thus: Antiplasmodial activity against chloroquine-resistant Plasmodium falciparum K1 infected in human erythrocytes after 48 hrs assessed as [3H]hypoxanthine incorporation by liquid scintillation counting. The class given is functional, organism-based.
The nature of data set [5]: Selectivity index, ratio of IC50 for rat L6 cells to IC50 for Plasmodium falciparum K1. As to conditions: read-out: Ratio IC50. The format is toxicity, cell-based. The procedure, abridged: as §1
The test system of data set [6] is Leishmania donovani. The data set is described as follows: Antileishmanial activity against Leishmania donovani MHOM/SD/62/1S-CL2D. The class given is functional, organism-based. The procedure, abridged:
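Axenic amastigotes (MHOM/SD/62/1S-CL2_D) adapted from promastigotes and grown in amastigote medium at 37 °C. 6 × 10⁴ parasites per well were exposed to 2-fold serial dilutions for 72 h at 37 °C in humidified 5% CO₂. Growth was read with tetrazolium CellTiter reagent as absorbance at 490 nm. IC50 came from a four-parameter dose–response fit; duplicate determinations were averaged.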

With `CC(C)NC(=N)c1cccc(-n2cc(-c3cc(C(=N)NC(C)C)ccc3O)nn2)c1`, the IC50 in data set [1] is over 170 µM; in data set [2], 10.9 µM; in data set [4] it was 0.229 µM; in data set [6], over 100 µM. Also, the values for the selectivity ratio in data set [3] and in data set [5] were over 16 and over 742, respectively.
On to `Oc1ccc(C2=NCCN2)cc1-n1cc(-c2cccc(C3=NCCN3)c2)nn1`, for which the IC50 in data set [1] was over 174 µM; in data set [2], 102 µM; in data set [4], 0.325 µM; in data set [6], over 100 µM. Further, the selectivity ratio was over 2 in data set [3] and over 535 in data set [5].
For `COc1cc(C2=NCCN2)ccc1-c1cn(-c2ccc(C3=NCCN3)cc2)nn1`, the IC50 in data set [1] is 142 µM; in data set [2] it was 0.116 µM; in data set [4] it was 0.011 µM; in data set [6] it was over 100 µM. Besides, the selectivity ratio came out at 1220 in data set [3] and 12900 in data set [5].
As to `CC(C)NC(=N)c1cccc(-c2cn(-c3cc(C(=N)NC(C)C)ccc3O)nn2)c1`, the IC50 in data set [1] is over 167 µM; in data set [2] it was 13.9 µM; in data set [4], 0.739 µM; in data set [6], over 100 µM. Further, the selectivity ratio is over 12 in data set [3] and over 226 in data set [5].
For `N=C(N)c1cccc(-c2cn(-c3cc(C(=N)N)ccc3O)nn2)c1`, the IC50 in data set [1] was over 209 µM; in data set [2] it was 49.6 µM; in data set [4], 8.93 µM; in data set [6], over 100 µM. Also, the selectivity ratio in data set [3] is over 4; in data set [5], over 23.
As to `COc1ccc(C2=NCCN2)cc1-n1cc(-c2ccc(C3=NCCN3)cc2)nn1`, the IC50 was over 170 µM in data set [1], 0.162 µM in data set [2], 0.022 µM in data set [4] and over 100 µM in data set [6]. Further, the selectivity ratio in data set [3] was over 1050; in data set [5], over 7730.
On to `c1cc(C2=NCCN2)cc(-c2cn(-c3ccc(C4=NCCN4)cc3)nn2)c1`, for which the IC50 is 127 µM in data set [1], 0.2 µM in data set [2], 0.084 µM in data set [4] and over 100 µM in data set [6]. Further, the values for the selectivity ratio in data set [3] and in data set [5] were 635 and 1510, respectively.
For the compound `Oc1cc(C2=NCCN2)ccc1-c1cn(-c2cccc(C3=NCCN3)c2)nn1`, the IC50 in data set [1] was over 183 µM; in data set [2], 0.606 µM; in data set [4], 0.016 µM; in data set [6], over 100 µM. The selectivity ratio in data set [3] was over 302; in data set [5] it was over 11400.
For `COc1ccc(C(=N)NC(C)C)cc1-n1cc(-c2cccc(C(=N)NC(C)C)c2)nn1`, the IC50 in data set [1] is 131 µM; in data set [2], 10.1 µM; in data set [4] it was 0.125 µM; in data set [6], over 100 µM. The figures for the selectivity ratio in data set [3] and in data set [5] were 13 and 1050, respectively.
In the case of `COc1ccc(C(=N)N)cc1-c1cn(-c2cccc(C(=N)N)c2)nn1`, the IC50 is over 200 µM in data set [1], 1.65 µM in data set [2], 0.024 µM in data set [4] and over 100 µM in data set [6]. The selectivity ratio was over 121 in data set [3] and over 8330 in data set [5].
As to `COc1cc(C2=NCCN2)ccc1-c1cn(-c2cccc(C3=NCCN3)c2)nn1`, the IC50 in data set [1] is over 172 µM; in data set [2], 4.02 µM; in data set [4], 0.064 µM; in data set [6], over 100 µM. Moreover, the figures for the selectivity ratio in data set [3] and in data set [5] were over 43 and over 2690, respectively.
For the compound `COc1cc(C(=N)NC(C)C)ccc1-n1cc(-c2cccc(C(=N)NC(C)C)c2)nn1`, the IC50 is over 159 µM in data set [1], 1.96 µM in data set [2], 0.055 µM in data set [4] and over 100 µM in data set [6]. Besides, the selectivity ratio is over 81 in data set [3] and over 2890 in data set [5].
With `CC(C)NC(=N)c1cccc(-c2cn(-c3cccc(C(=N)NC(C)C)c3)nn2)c1`, the IC50 in data set [1] was over 184 µM; in data set [2], 14.8 µM; in data set [4] it was 0.118 µM; in data set [6], over 100 µM. Moreover, the selectivity ratio is over 12 in data set [3] and over 1560 in data set [5].
For `Oc1ccc(C2=NCCN2)cc1-c1cn(-c2cccc(C3=NCCN3)c2)nn1`, the IC50 in data set [1] was over 183 µM; in data set [2], 11.7 µM; in data set [4], 0.052 µM; in data set [6], over 100 µM. Also, the results for the selectivity ratio in data set [3] and in data set [5] were over 16 and over 3520, respectively.
Consider `CC(C)NC(=N)c1ccc(-n2cc(-c3cccc(C(=N)NC(C)C)c3)nn2)cc1`, for which the IC50 was over 190 µM in data set [1], 0.539 µM in data set [2], 0.038 µM in data set [4] and over 100 µM in data set [6]. The selectivity ratio in data set [3] was over 353; in data set [5], over 5000.
Regarding `c1cc(C2=NCCN2)cc(-c2cn(-c3cccc(C4=NCCN4)c3)nn2)c1`, the IC50 in data set [1] is over 197 µM; in data set [2] it was 14.1 µM; in data set [4] it was 0.365 µM; in data set [6], over 100 µM. The selectivity ratio in data set [3] was over 14; in data set [5], over 540.
Consider `N=C(N)c1ccc(-c2cn(-c3cc(C(=N)N)ccc3O)nn2)cc1`, for which the IC50 in data set [1] was over 203 µM; in data set [2] it was 6.64 µM; in data set [4], 1.23 µM; in data set [6], over 100 µM. For the same compound, the selectivity ratio in data set [3] was over 31; in data set [5] it was over 165.
`CC(C)NC(=N)c1ccc(-c2cn(-c3cc(C(=N)NC(C)C)ccc3O)nn2)cc1`: the IC50 was over 170 µM in data set [1], 15.1 µM in data set [2], 5.27 µM in data set [4] and over 100 µM in data set [6]. The selectivity ratio in data set [3] is over 11; in data set [5], over 32.
In the case of `Oc1cc(C2=NCCN2)ccc1-n1cc(-c2cccc(C3=NCCN3)c2)nn1`, the IC50 in data set [1] is over 187 µM; in data set [2] it was 11.1 µM; in data set [4] it was 0.159 µM; in data set [6], over 100 µM. Further, the selectivity ratio in data set [3] is over 17; in data set [5], over 1180.
Regarding `c1cc(C2=NCCN2)cc(-n2cc(-c3ccc(C4=NCCN4)cc3)nn2)c1`, the IC50 is 133 µM in data set [1], 0.461 µM in data set [2], 0.095 µM in data set [4] and over 100 µM in data set [6]. Moreover, the selectivity ratio in data set [3] came to 289; in data set [5] it was 1400.
`COc1ccc(C2=NCCN2)cc1-n1cc(-c2cccc(C3=NCCN3)c2)nn1`: the IC50 in data set [1] is over 172 µM; in data set [2], 7.83 µM; in data set [4], 0.03 µM; in data set [6] it was over 100 µM. Also, the selectivity ratio is over 22 in data set [3] and over 5730 in data set [5].
`COc1cc(C2=NCCN2)ccc1-n1cc(-c2cccc(C3=NCCN3)c2)nn1`: the IC50 in data set [1] was over 173 µM; in data set [2] it was 1.87 µM; in data set [4], 0.058 µM; in data set [6], over 100 µM. Besides, the selectivity ratio in data set [3] was over 93; in data set [5], over 2980.
As to `COc1ccc(C(=N)NC(C)C)cc1-c1cn(-c2cccc(C(=N)NC(C)C)c2)nn1`, the half-maximal inhibitory concentration (IC50) in data set [1] was over 176 µM; in data set [2], 1.25 µM; in data set [4] it was 0.106 µM; in data set [6] it was over 100 µM. Also, the results for the selectivity ratio in data set [3] and in data set [5] were over 141 and over 1660, respectively.

The IC50 is the concentration at which inhibition is half-maximal.

Values taken from ChEMBL document CHEMBL1156777, “Synthesis and antiprotozoal activity of cationic 1,4-diphenyl-1H-1,2,3-triazoles” (J Med Chem, 2010).
